TRPML3 agonist – human mucolipin-3 channel agonism | actives 0.29% (n = 220,000) | activation, % at 3 µM | Q8TDD5 | HEK293 TRPML3-YFP, Fluo-8 calcium fluorescence; 100% = the carbachol control signal | AID 1448;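 active = activation above its plate's cutoff, the mean activation of the plate's test wells plus 3 SD, cut at about 12% in these data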;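 note: 0% = DMSO only wells and 100% = carbachol wells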
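Test system: TRPML3-YFP stable HEK293 cells. Doses: single point at 3 µM. Incubation: dye loading 1 h 37 °C then 30 min ambient, 125 s read. Signal: Fluo-8 calcium dye fluorescence, ex 470-495, em 515-575 nm. Measure: percent activation from peak-to-basal fluorescence ratio, scaled between DMSO and carbachol.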
OXTR ag – activates the human oxytocin receptor; CHO-OTR cells, Fluo-8 calcium fluorescence; normalized: DMSO 0%, oxytocin 100%; activation, % at 3 µM; actives 0.32% (n = 320,000); AID 2435;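 active = activation above the mean of all tested compounds plus 3 SD, cutoff set per screening run, cut at about 20% in these data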;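 note: peak over basal fluorescence ratio from a 100 s FLIPR kinetic read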
Target sequence (P30559 whole entry, looked up): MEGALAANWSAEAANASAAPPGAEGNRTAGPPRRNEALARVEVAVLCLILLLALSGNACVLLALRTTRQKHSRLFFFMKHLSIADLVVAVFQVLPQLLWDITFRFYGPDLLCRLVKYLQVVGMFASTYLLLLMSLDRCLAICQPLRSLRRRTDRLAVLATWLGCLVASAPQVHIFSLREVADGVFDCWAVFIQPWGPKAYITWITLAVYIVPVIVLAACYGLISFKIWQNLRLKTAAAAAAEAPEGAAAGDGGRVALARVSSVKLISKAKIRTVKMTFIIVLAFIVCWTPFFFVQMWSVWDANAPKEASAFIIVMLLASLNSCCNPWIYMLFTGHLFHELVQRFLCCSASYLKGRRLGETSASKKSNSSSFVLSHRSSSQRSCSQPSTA
TRPN1 ag – zebrafish TRPN1 (NompC) channel agonism; HEK293 zebrafish TRPN1-YFP, Fluo-8 calcium fluorescence; 100% = response to 87 µM carbachol; activation, % at 3 µM; actives 0.18% (n = 220,000);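 active = activation above its plate's cutoff, the mean activation of test wells on that plate plus 3 SD, cut at about 19% in these data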;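 note: 0% = DMSO alone and 100% = 87 µM carbachol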
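Material: zebrafish TRPN1-YFP in HEK293 cells; Doses: single test compound dose, 3 µM nominal, 0.3% DMSO; Timing: dye loading 1 h at 37 °C, then 30 min room temperature; Technique: intracellular calcium fluorescence with Fluo-8; Benchmarks: high carbachol 87 µM, low DMSO alone.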
OXTR potentiator – potentiates the human oxytocin receptor response. actives 0.061% (n = 320,000). CHO-OTR cells, Fluo-8 calcium fluorescence, potentiator mode; 0% = oxytocin EC15, 100% = EC100. P30559. activation, % at 3 µM;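 active = activation above that plate's cutoff, the mean activation of tested compounds plus 3 SD, cut at about 6.6% in these data, passing the limit was not always enough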;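 note: 100% uses oxytocin at 75 nM as the full agonist control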
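System: human OTR in CHO cells; Also added: sub-maximal oxytocin, roughly EC15; Timing: compound 6 min at room temperature before oxytocin, 100 s read; Technique: Fluo-8 intracellular calcium fluorescence, ex 470-495, em 515-575 nm; Controls: oxytocin EC15 low and EC100 high; Replication: singlicate.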
CRFR2-BP ag – agonists of human CRF-binding protein/CRF-R2 receptor complex; AID 588473; actives 0.46% (n = 350,000); activation, % at 13.2 µM; HEK293 CRF-R2/CRF-BP, calcium dye fluorescence (FLIPR); percent of saturating CRF peptide response;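 active = activation of at least 50%, plus an integration ratio under a set limit after plate pattern correction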;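 note: plate controls were neutral control wells without compound for no effect and CRF at EC100 for full effect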
V1aR counter – activates human V1a receptor in oxytocin agonist counter-screen; actives 0.25% (n = 320,000); activation, % at 3 µM; CHO-V1R cells, Fluo-8 calcium fluorescence, agonist mode; 0% DMSO, 100% 3 nM vasopressin;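 active = activation above the mean activation of all tested compounds plus 3 SD, per screening run, cut at about 20% in these data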;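 note: signal is peak over basal fluorescence ratio across a 100 second FLIPR read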
TRPN1 counter – activates zebrafish TRPN1, counter-screen for TRPML3 agonists | shares compounds with TRPML3 agonist | HEK293 zebrafish TRPN1-YFP, Fluo-8 calcium fluorescence; scaled: carbachol wells 100%, DMSO wells 0% | activation, % at 3 µM | actives 10% (n = 310) | AID 1525;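 active = mean activation over replicates above a set limit taken from the earlier TRPN1 channel primary screen, cut at about 19% in these data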;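 note: 100% = carbachol and 0% = 0.3% DMSO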
TRPML3 confirm – human TRPML3 agonism, confirmation. shares compounds with TRPML3 agonist. HEK293 TRPML3-YFP, Fluo-8 calcium fluorescence; 100% set by carbachol, 0% by DMSO. activation, % at 3 µM. actives 80% (n = 310). AID 1526;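 active = activation above a set limit derived from the earlier primary screen, cut at about 12% in these data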
Numbers without * were called inactive. Rows were chosen to be rich in hits. Some 0.85% of all compounds tested hit in one or more screens of this group.

For Cc1cccc(NC(=O)CNC(=O)Cn2cc(C(F)(F)F)cc(Cl)c2=O)c1C the results were CRFR2-BP ag -1.
Screening CC(=O)Nc1ccccc1OCC(=O)c1cc(C)n(Cc2cccs2)c1C returned TRPML3 agonist 28*, OXTR ag 12, TRPN1 ag 16, OXTR potentiator -27, CRFR2-BP ag 161*, V1aR counter 13, TRPN1 counter 27* and TRPML3 confirm 34*.
Cc1onc(-c2ccc(Cl)cc2)c1-c1ccnn1S(=O)(=O)c1cccc(C(F)(F)F)c1 was read as TRPML3 agonist 33*, OXTR ag 1, TRPN1 ag 1, OXTR potentiator -12, CRFR2-BP ag 5, V1aR counter 1, TRPN1 counter 0 and TRPML3 confirm 51*.
O=[N+]([O-])/C=C\c1ccc(N2CCCC2)c(F)c1 was read as TRPML3 agonist 13*, TRPN1 ag 11, CRFR2-BP ag 106*, TRPN1 counter 27* and TRPML3 confirm 23*.
Screening CN(C1CCCCC1)S(=O)(=O)c1cccc(C#N)c1 returned TRPML3 agonist 63*, OXTR ag -1, TRPN1 ag 0, OXTR potentiator -9, CRFR2-BP ag -2, V1aR counter 0, TRPN1 counter 0 and TRPML3 confirm 44*.
Screening CCCCn1c(C)cc(C)c(S(=O)(=O)c2ccccc2C)c1=O returned TRPML3 agonist 18*, OXTR ag -1, TRPN1 ag -2, OXTR potentiator -9, CRFR2-BP ag 2, V1aR counter -1, TRPN1 counter -2 and TRPML3 confirm 58*.
For NC(=O)C1CCN(C(=O)c2cc(Cl)c3c(c2)OCCO3)CC1 the results were OXTR ag 1, OXTR potentiator 1, CRFR2-BP ag -3 and V1aR counter 1.
`CC(=Nc1ccccc1O)c1sc2ccccc2c1O` gave TRPML3 agonist 12*, OXTR ag 27*, TRPN1 ag 16, OXTR potentiator -9, CRFR2-BP ag 36, V1aR counter 31*, TRPN1 counter 21* and TRPML3 confirm 9.
`O=S(=O)(Nc1ccccc1N1CCCCC1)c1ccc(Cl)s1` gave TRPML3 agonist 139*, OXTR ag -1, TRPN1 ag -3, OXTR potentiator -1, CRFR2-BP ag -1, V1aR counter -2, TRPN1 counter -2 and TRPML3 confirm 110*.
Screening O=C(/C=C/c1cccs1)Nc1ccc([N+](=O)[O-])cc1 returned TRPML3 agonist 1, OXTR ag 1, TRPN1 ag 9, OXTR potentiator -13, CRFR2-BP ag 1 and V1aR counter 3.
CCCSc1nc(C)cc(C)c1S(=O)(=O)c1ccccc1C was read as TRPML3 agonist 4, OXTR ag -1, TRPN1 ag -1, OXTR potentiator -17, CRFR2-BP ag -2 and V1aR counter 1.
`CC(C)Cn1c(-c2ccco2)nc2c(c(=O)c3ccccc3n2C)c1=O` gave TRPML3 agonist -1, OXTR ag -2, TRPN1 ag -3, OXTR potentiator -3 and V1aR counter -2.
`COC(=O)C1CCN(C(=O)COC(=O)C2CCN(S(=O)(=O)c3ccc(C)c(C)c3)CC2)CC1` gave OXTR ag -1, OXTR potentiator -9, CRFR2-BP ag -2 and V1aR counter -2.
Screening CCN(CC)CCN1C(=O)C(=O)/C(=C(/O)c2ccc(S(=O)(=O)N3CCOCC3)cc2)C1c1ccccc1 (configuration not stated) returned OXTR ag 0, OXTR potentiator 4, CRFR2-BP ag -1 and V1aR counter 0.
